Active and inactive are the calls of the source. No cut-off for these calls is given here.
How the values were obtained:
[1] = target: Neurotensin receptor type 2 (Homo sapiens, UniProt O95665); assay: Displacement of [3H]NT(8 to 13) from human NTS2 receptor expressed in HEK293 cells; format: cell-based
[2] = target: Neurotensin receptor type 1 (Homo sapiens, UniProt P30989); assay: Displacement of [3H]neurotensin from human NTS1 receptor expressed in CHO cells; format: cell-based
[3] = target: Neurotensin receptor type 1 (Rattus norvegicus) (UniProt P20789); assay: Binding affinity to NTS1 receptor in Sprague-Dawley rat brain at 10 MBq after 60 mins by autoradiography in presence of neurotensin; details: 10 M, tested as the 18F-labelled form
[4] = target: Neurotensin receptor type 1 (Rattus norvegicus) (UniProt P20789); assay: Binding affinity to NTS1 receptor in Sprague-Dawley rat brain at 10 MBq after 60 mins by autoradiography; details: 10 M, tested as the 18F-labelled form
[5] = target: T1, Neurotensin receptor type 2 (Rattus norvegicus) (UniProt Q63384); assay: Binding affinity to NTS2 receptor in Sprague-Dawley rat brain cortex at 10 MBq after 60 mins by autoradiography in presence of H-Arg-Arg-Pro-N-h-Tyr-Ile-Leu-OH; details: 10 M, tested as the 18F-labelled form
T1 sequence (whole entry): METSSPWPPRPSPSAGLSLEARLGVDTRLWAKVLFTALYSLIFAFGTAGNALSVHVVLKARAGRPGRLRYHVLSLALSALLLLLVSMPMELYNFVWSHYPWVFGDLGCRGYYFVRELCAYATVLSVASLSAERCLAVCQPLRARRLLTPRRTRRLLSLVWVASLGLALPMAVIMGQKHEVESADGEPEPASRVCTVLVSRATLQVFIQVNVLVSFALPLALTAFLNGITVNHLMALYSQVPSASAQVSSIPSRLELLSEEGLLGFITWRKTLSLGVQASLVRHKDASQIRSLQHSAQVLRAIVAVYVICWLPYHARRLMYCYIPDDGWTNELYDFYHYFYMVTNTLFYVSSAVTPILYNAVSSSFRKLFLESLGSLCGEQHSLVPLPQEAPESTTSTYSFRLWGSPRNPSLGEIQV

[6] = target: Neurotensin receptor type 1 (Rattus norvegicus) (UniProt P20789); assay: Binding affinity to NTS1 receptor in Sprague-Dawley rat brain at 10 MBq after 60 mins by autoradiography in presence of H-Arg-Arg-Pro-N-h-Tyr-Ile-Leu-OH; details: 10 M, tested as the 18F-labelled form
Nucleic Acid [7] = assay: Ratio of drug uptake in tumor to kidney of athymic nude mouse transfected with human HT-29 cells at 4 to 8 MBq, iv after 60 mins by gamma-counting analysis; format: ADME, organism-based; details: in vivo, 1 h
How it was run: (§1)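 [18F]-labelled tracer (radiochemical purity >99% by radio-HPLC) injected into nude mice bearing HT29 xenografts with 7–10 mm tumour diameter. Organ and tumour uptake were measured as % ID/g at 10, 30 and 60 min post-injection. Tumour-to-organ ratios were derived from these values and reported as mean ± SD of two animals.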

Tumour [8] = assay: Drug uptake in tumor of athymic nude mouse xenografted with human HT-29 cells at 4 to 8 MBq, iv after 10 mins by gamma-counting analysis; format: ADME, organism-based, Neoplasm; details: in vivo
How it was run: (§2)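 Biodistribution in nude mice carrying HT29 xenografts with 7–10 mm tumor diameter. Tissues were sampled at 10, 30 and 60 min post-injection. Uptake is expressed as % ID/g, and tumor-to-organ ratios were also calculated. Values are mean ± SD from two animals.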

Nucleic Acid [9] = assay: Ratio of drug uptake in tumor to blood of athymic nude mouse xenografted with human HT-29 cells at 4 to 8 MBq, iv after 10 to 60 mins by gamma-counting analysis; format: ADME, organism-based; details: tumour; how it was run: as §1
Tumour [10] = assay: Drug uptake in tumor of athymic nude mouse transfected with human HT-29 cells at 1 to 3 MBq, iv after 45 to 65 mins by PET imaging analysis; format: ADME, organism-based, Neoplasm; details: in vivo
How it was run: (§3)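 Small-animal PET of HT29 xenografted nude mice (tumor diameter 7–10 mm), with images taken 45–65 min post-injection. Tumor uptake was quantified by μPET as % ID/g. For blocking, 3 mg/kg of the […] NTS1 ligand SR142948A was co-injected with the tracer. Values are mean ± SEM from 4 animals.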

[11] = Octanol-water partition coefficient, log D of the compound at pH 7.4 by gamma-counting analysis; format: physicochemical
Liver = assay: Drug uptake in liver of athymic nude mouse transfected with human HT-29 cells at 4 to 8 MBq, iv after 10 to 60 mins by gamma-counting analysis; format: ADME, organism-based; details: in vivo; how it was run: as §2
Kidney = assay: Drug uptake in kidney of athymic nude mouse xenografted with human HT-29 cells at 4 to 8 MBq, iv after 10 to 60 mins by gamma-counting analysis; format: ADME, organism-based; details: in vivo; how it was run: as §2
[12] = Metabolic stability in blood of athymic nude mouse transfected with human HT-29 cells at 4 to 8 MBq, iv after 10 mins by radio-HPLC analysis; format: ADME, organism-based; details: read-out: Stability
How it was run: (§4)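 Blood samples were taken from HT29 xenografted nude mice at 10 and 30 min post-injection. Intact tracer was quantified by radio-HPLC. Radiochemical purity of the injected tracer was above 99% by radio-HPLC.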

Serum = assay: Metabolic stability in human serum after 5 to 180 mins by radio-HPLC analysis; format: ADME, cell-free
Tumour [13] = assay: Drug uptake in tumor of athymic nude mouse transfected with human HT-29 cells at 1 to 3 MBq, iv after 45 to 65 mins by PET imaging analysis in presence of SR142948A; format: ADME, organism-based, Neoplasm; details: in vivo; how it was run: as §3
[14] = Metabolic stability in blood of athymic nude mouse xenografted with human HT-29 cells at 4 to 8 MBq, iv after 30 mins by radio-HPLC analysis; format: ADME, organism-based; details: read-out: Stability; how it was run: as §4
Blood = assay: Drug uptake in blood of athymic nude mouse transfected with human HT-29 cells at 4 to 8 MBq, iv after 10 to 60 mins by gamma-counting analysis; format: ADME, organism-based; details: in vivo; how it was run: as §2
Tumour [15] = assay: Drug uptake in tumor of athymic nude mouse xenografted with human HT-29 cells at 4 to 8 MBq, iv after 60 mins by gamma-counting analysis; format: ADME, organism-based, Neoplasm; details: in vivo, 1 h; how it was run: as §2
Brain = assay: Drug uptake in Sprague-Dawley rat brain by autoradiography; format: ADME, tissue-based; details: in vivo

Neurotensin receptor type 1 (Rattus norvegicus), sequence (P20789 whole entry): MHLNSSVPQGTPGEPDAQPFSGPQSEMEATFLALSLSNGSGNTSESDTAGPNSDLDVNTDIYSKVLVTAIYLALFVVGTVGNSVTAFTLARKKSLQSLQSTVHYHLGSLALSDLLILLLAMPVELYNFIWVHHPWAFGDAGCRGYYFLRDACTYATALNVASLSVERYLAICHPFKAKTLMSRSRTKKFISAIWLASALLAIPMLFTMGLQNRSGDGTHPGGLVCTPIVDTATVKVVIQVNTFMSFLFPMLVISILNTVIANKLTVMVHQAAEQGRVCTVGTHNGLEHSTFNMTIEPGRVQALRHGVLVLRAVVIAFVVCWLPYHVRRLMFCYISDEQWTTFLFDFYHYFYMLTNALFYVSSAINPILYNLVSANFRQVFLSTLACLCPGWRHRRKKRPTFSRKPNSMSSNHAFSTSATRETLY
Neurotensin receptor type 2, sequence (O95665 whole entry): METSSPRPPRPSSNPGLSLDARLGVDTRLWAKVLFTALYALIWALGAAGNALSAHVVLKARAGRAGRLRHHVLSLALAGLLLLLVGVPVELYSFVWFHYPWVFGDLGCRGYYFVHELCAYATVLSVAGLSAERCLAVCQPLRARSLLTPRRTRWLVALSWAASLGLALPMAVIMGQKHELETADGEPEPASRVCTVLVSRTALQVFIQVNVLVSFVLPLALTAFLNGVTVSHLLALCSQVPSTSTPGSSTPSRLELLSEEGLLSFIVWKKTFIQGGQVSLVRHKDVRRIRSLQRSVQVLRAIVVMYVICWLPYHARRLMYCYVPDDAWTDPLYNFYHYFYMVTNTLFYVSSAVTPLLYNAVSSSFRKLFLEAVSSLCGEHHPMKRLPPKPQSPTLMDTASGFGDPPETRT
Neurotensin receptor type 1, sequence (P30989 whole entry): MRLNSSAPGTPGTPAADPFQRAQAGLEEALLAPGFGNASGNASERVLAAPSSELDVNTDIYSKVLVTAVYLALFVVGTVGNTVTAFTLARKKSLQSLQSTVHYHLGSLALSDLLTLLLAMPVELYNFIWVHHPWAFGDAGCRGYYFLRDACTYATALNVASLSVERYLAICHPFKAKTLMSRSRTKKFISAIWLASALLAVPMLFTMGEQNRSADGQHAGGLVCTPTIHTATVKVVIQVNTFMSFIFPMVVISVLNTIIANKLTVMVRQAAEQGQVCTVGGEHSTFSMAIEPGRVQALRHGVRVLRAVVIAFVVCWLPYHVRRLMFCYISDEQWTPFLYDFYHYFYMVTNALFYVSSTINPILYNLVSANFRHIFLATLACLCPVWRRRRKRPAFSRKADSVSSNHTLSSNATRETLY

Row | Ki [1] [nM] | Ki [2] [nM] | Activity [3] | Activity [4] | Activity [5] | Activity [6] | Ratio (Nucleic Acid [7]) | Drug uptake (Tumour [8]) [% ID/g] | Ratio (Nucleic Acid [9]) | Drug uptake (Tumour [10]) | logD [11] | Drug uptake (Liver) | Drug uptake (Kidney) | remaining at 10 min [12] [%] | Stability (Serum) | Drug uptake (Tumour [13]) | remaining at 0.5 h [14] [%] | Drug uptake (Blood) | Drug uptake (Tumour [15]) [% ID/g] | Drug uptake (Brain) | SMILES
1 | 74 | 1 | – | – | – | – | – | – | – | – | – | – | – | – | – | – | – | – | – | – | COc1cccc(OC)c1-c1cc(C(=O)NC2(C(=O)O)C3CC4CC(C3)CC2C4)nn1-c1ccc(C(=O)N(C)CCCN(C)C)cc1C(C)C (configuration not stated)
2 | 69 | 0.98 | Active | Active | Active | Active | – | – | – | – | – | – | – | – | – | – | – | – | – | – | COc1cccc(OC)c1-c1cc(C(=O)NC2(C(=O)O)C3CC4CC(C3)CC2C4)nn1-c1ccc(C(=O)N(C)CCCN(C)CCCCc2cn([C@@H]3O[C@H](CO)[C@@H](O)[C@H](O)[C@H]3F)nn2)cc1C(C)C (some centres not stated)
3 | – | – | – | – | – | – | 8 | 0.84 | 0.3 | Active | -0.24 | Not Active | Active | > 98 | Stable | Not Active | > 98 | Not Active | 0.74 | Not Active | COc1cccc(OC)c1-c1cc(C(=O)NC2(C(=O)O)C3CC4CC(C3)CC2C4)nn1-c1ccc(C(=O)N(C)CCCN(C)CCCCc2cn([C@@H]3O[C@H](CO)[C@@H](O)[C@H](O)[C@H]3[18F])nn2)cc1C(C)C (some centres not stated)

— ChEMBL document CHEMBL3085769, “Synthesis and evaluation of a (18)F-labeled diarylpyrazole glycoconjugate for the imaging of NTS1-positive tumors” (J Med Chem, 2013)
